In the data set the test system is MS2 coat protein. The experiment in a line: apparent Kd, MS2 coat protein; higher = weaker binding; RNA-MaP array; FMN 200 µM where present. Put shortly: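 The apparent Kd comes from binding curves fitted cluster by cluster, filtered, and summarised as a median. Those curves followed SNAP-549-labelled MS2 coat protein from 0.7 or 1.5 nM, doubling to 3 µM, on Illumina sequencing-chip clusters where stalled E. coli RNA polymerase had transcribed the designs, without and then with constant ligand. The buffer was 100 mM Tris-HCl pH 7.5, 80 mM KCl, 4 mM MgCl2, BSA, DTT, yeast tRNA and Tween-20, and green signal was normalised to red-channel RNA signal and control-cluster median Fmax.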

The mark [1] stands for this setting: designed as: OFF switch for flavin mononucleotide, no ligand.
Setting [2] is: ligand present: flavin mononucleotide, designed as: OFF switch for flavin mononucleotide.
The mark [3] stands for this setting: designed as: ON switch for flavin mononucleotide, no ligand.
Where [4] appears, read: ligand present: flavin mononucleotide, designed as: ON switch for flavin mononucleotide.

Regarding “UAUAAGUCUCAUGUAACAUGAGGAUCACCCAUGUCAUAUUGUAGAAGGAUGAUAUUAUGUAUAUCAUAGGAUAUACUAUAAGAU”, the “apparent Kd” value reads like this: under setting [1], 21.2 nM; under setting [2], 23.3 nM.

On to “UAAGAUUAUGUAGGAUAUGGUUAUCUAUGUCUAGUUACUAGACAUAGAUAACCAGAAGGACAUGAGGAUCACCCAUGUUGAAUG”, for which the “apparent Kd” value under setting [1] turned out to be 10.3 nM and the “apparent Kd” value under setting [2] was 44.4 nM.

Turning to “AAAUACGGUCAAGGAUAUGUAUAAAAGAUAAGAAAACAUGAGGAUCACCCAUGUAUAUGGUGGGAACAGAAGGUGAAUAAGUAA”, the “apparent Kd” value amounted to 182 nM under setting [1] and 142 nM under setting [2].

As to “UAUAUAUAGUAAGGAUAUGUAUUUAUAUUAUAAACAGAAGGUACUGACAUGAGGAUCACCCAUGUUUUAGUGUGGGCAUGUAGA”, the “apparent Kd” value was determined as 77.9 nM under setting [1] and 114 nM under setting [2].

For the sequence “CUAUGACGAAUAGGAUAUUCGAUCAAAAGGAUAGAAGAAGGGUUACAUGAGGAUCACCCAUGUAUGCACAUGAGGAUCCCUUAG”, the “apparent Kd” value under setting [1] was determined as 193 nM and the “apparent Kd” value under setting [2] turned out to be 219 nM.

As for “GCGAAGAACGAGAAGGCCACUACAUGAGGAUCACCCAUGUCGUGGAGUAUUGGAGGAUAUCGUUCGGCGUCUCAUGAGGACAUA”, the “apparent Kd” value is 4.95 nM under setting [1] and 5.22 nM under setting [2].

As for “AGCACGAAAGUGCAACGAUGUACGAGAAGGACAUGAGGAUCACCCAUGUAGCAGUAACUGCAAAUGUAGGAUAUCGUACAUCGA”, the “apparent Kd” value reads like this: under setting [1], 6.54 nM; under setting [2], 14.7 nM.

For “GCAAACAUGAGGAUCACCCAUGUCGGCUAUAAGUCCGCUCACAGAAGGGAUACGCCGGCAGGUGAUCAGGAUAUGUGGGCGCGC”, the “apparent Kd” value reads like this: under setting [3], 239 nM; under setting [4], 16.5 nM.

With “ACGACGAAAGUCGAACGAUGUAGCAGAAGGACAUGAGGAUCACCCAUGUAAAAUGUAACAGCCAUGUAGGAUAUGCUACAUCGA”, the “apparent Kd” value by setting is: under setting [1], 31.3 nM; under setting [2], 238 nM.

For the sequence “UGUGUGAGACAGGAUAUGCCGGAUGAAAGGCAGGUAGAAGGGUCUACAUGAGGAUCACCCAUGUGGCCGGUUGG”, the “apparent Kd” value is, setting by setting: under setting [1], 17.4 nM; under setting [2], 18.7 nM.

On to “UGAGGACAUGAGGAUCACCCAUGUAAGGAUAUGCGGAGAGUUUGGAGAGGUUGAGGAGGCAGAAGGUACGGGAU”, for which the “apparent Kd” value under setting [1] was 155 nM and the “apparent Kd” value under setting [2] is 79.1 nM.

Regarding “AAUAGACAUGAGGAUCACCCAUGUGUAUAUGGGAGAGGAUAUACGGGACACAAGGGCGGAGUAGAAGGCUCGAGAC”, the “apparent Kd” value is, setting by setting: under setting [3], 149 nM; under setting [4], 146 nM.

As to “CAAUUCUGAGGAUAUCGAUUUUUGUACAUGAGGAUCACCCAUGUCCUUUUUAUUUAAUCCCGAGAAGGCAGUGUAU”, the “apparent Kd” value by setting is: under setting [1], 23.3 nM; under setting [2], 26.1 nM.

“AAGGCGAGAGGAUAUACAUGAGGAUCACCCAUGUGUCGGCCCUCCGCAUAUGCCUUGUGUAGAAGGCUCCCGAA”: the “apparent Kd” value worked out at 16.5 nM under setting [1] and 22.9 nM under setting [2].

Take “GGUGGACAUGAGGAUCACCCAUGUGAGGAUAUCGGCCGGCUAGUGGCGGCUGGCUUCACGAGAAGGCGCAUAGU”: the “apparent Kd” value is, setting by setting: under setting [1], 85.8 nM; under setting [2], 107 nM.

Regarding “GGAUAGGACAGAGGAUAUACGUGCUAGAGAUACUAGCAAAAUUUGCUCACAUGAGGAUCACCCAUGUAGAAGGCUGUCCUAUCG”, the “apparent Kd” value stood at 5.31 nM under setting [1] and 19.7 nM under setting [2].

Take “GGGCUCGGAGGAUAUACAUGAGGAUCACCCAUGUAGGGCUCGGGUAUUUCUGGGUCUUGUAGAAGGCUGGGUCU”: the “apparent Kd” value is, setting by setting: under setting [1], 21.3 nM; under setting [2], 30 nM.

As to “GUCAGCUCGUGAGGAUAUACAACACUGCUUCGGCAGUGUUUUAAGAUCACAUGAGGAUCACCCAUGUAGAAGGCACGAGCUGAU”, the “apparent Kd” value under setting [1] was 6.29 nM and the “apparent Kd” value under setting [2] turned out to be 44 nM.

Take “AACGAGCAAGAUUAUUAUGAAUAAACAUGAGGAUCACCCAUGUAGGAUAUGCAGUGGAAUACACUGCAGAAGGACAAAAGCUCG”: the “apparent Kd” value was 6.49 nM under setting [1] and 12.9 nM under setting [2].

Consider “UGUGUGUGGCAGGAUAUGCCGGUCGUUGGUCGGGUAGAAGGGUCUACAUGAGGAUCACCCAUGUGGCCGGUUGG”, for which the “apparent Kd” value under setting [1] was determined as 46.8 nM and the “apparent Kd” value under setting [2] turned out to be 44 nM.

Take “UGUGUGUGACAGGAUAUGCUGGUUGUGAGGCGGGUAGAAGGGUCUACAUGAGGAUCACCCAUGUGGCCGGUUGG”: the “apparent Kd” value under setting [1] was 18.7 nM and the “apparent Kd” value under setting [2] stood at 18.7 nM.

For “CGUGCGUAUGUGAGGAUAUGCUGGUCCUUGGAUCAGCAGAAGGCACAUGAGGAUCACCCAUGUGGUGUCGUACU”, the “apparent Kd” value came out at 297 nM under setting [1] and 19.2 nM under setting [2].

Regarding “GCCCGCGCUAAGGAUAUCAGGGUUAAAAUAGUAUGAGAAGGUAGCACAUGAGGAUCACCCAUGUGUCCCUUAUG”, the “apparent Kd” value worked out at 16.5 nM under setting [1] and 17.3 nM under setting [2].

Turning to “CCCGCGAUGUCAGGAUAUAGUCGGAGGUGCAGACUAGAAGGGACAUGAGGAUCACCCAUGUGCGUAAACAUUUGAAACCCAGGU”, the “apparent Kd” value under setting [1] is 16.5 nM and the “apparent Kd” value under setting [2] came to 33.1 nM.

Regarding “AACUGACAUGAGGAUCACCCAUGUCAGGAUAUGAUUUGACGAAAUAAAAUAAGUCAUAUCAGAAGGGACAUGGA”, the “apparent Kd” value is, setting by setting: under setting [1], 25.9 nM; under setting [2], 46.9 nM.

In the case of “UGGUACAUCAUAGGAUAUCGUGUGUAAACAUGAGGAUCACCCAUGUCAUCCGAGAGUAUGUCGACCGAGAAGGGUGAUGUACCU”, the “apparent Kd” value is, setting by setting: under setting [3], 45.4 nM; under setting [4], 72.7 nM.

With “CGAGUUUUUGAGAAGGCAUAUUAUAAUAUUCCACAUGUUUACAUGAGGAUCACCCAUGUUUACUAUGAGGAUAUCAGAAUGUCG”, the “apparent Kd” value runs as follows: under setting [1], 4.72 nM; under setting [2], 4.54 nM.

Regarding “UUGUUGUAUGUAGGAUAUGCAUAUUAUUAUUAUGCAGAAGGACAUGAGGAUCACCCAUGUGUAUUAUUAUUAUAUAUUAUAUAU”, the “apparent Kd” value came out at 25.5 nM under setting [1] and 44.1 nM under setting [2].

Consider “CGGCAAGUCACAGGAUAUGGUGAUGUACAUGAGGAUCACCCAUGUCCGUCUUCUCUCACAAGAUGCCAGAAGGGUGACUCCCGG”, for which the “apparent Kd” value was determined as 852 nM under setting [3] and 120 nM under setting [4].

Take “AUAUCUUUAUCAGGAUAUGGACAGGCCUGUCCGUAUUGAGACAGUAACAUGAGGAUCACCCAUGUCCAGAAGGGAUCGAUGUAU”: the “apparent Kd” value was 56.5 nM under setting [1] and 45.8 nM under setting [2].

In the case of “UCCUGAUUGAGAGGUAGGAGUGGUAGAAGGCGACCGGUGCCAGAUGACAUGAGGAUCACCCAUGUCGAGGAUAUACCACUGAAU”, the “apparent Kd” value under setting [1] amounted to 7.38 nM and the “apparent Kd” value under setting [2] amounted to 12.4 nM.

“CGAUCACAUGUCAGGAUAUGCGAGCUUGUAUCGCCGUAGAAGGGACAUGAGGAUCACCCAUGUCCGAUCAUUCG”: the “apparent Kd” value is 28.3 nM under setting [1] and 52.1 nM under setting [2].

Take “GGGUCAACAUGAGGAUCACCCAUGUAGGAUAUCGCUAUUGUAAUCAUGAAACAUGAUUACAAUAGCGAGAAGGACAUAUGCUUU”: the “apparent Kd” value under setting [1] is 12.3 nM and the “apparent Kd” value under setting [2] is 25.4 nM.

As to “GCGUCGAGUGUGAGGAUAUGCUGGUCCUUGGAUCAGCAGAAGGCACAUGAGGAUCACCCAUGUGAAUACGAUGC”, the “apparent Kd” value is, setting by setting: under setting [1], 21.7 nM; under setting [2], 136 nM.

On to “AGGAAGUUAGGAUAUGCUGCUCGUCACUUGCGUGAUGAGUAGCAGAAGGGACAUGAGGAUCACCCAUGUAAAAA”, for which the “apparent Kd” value by setting is: under setting [1], 44.2 nM; under setting [2], 22.7 nM.

Turning to “AAAGAAAAACUAGAGGAUAUCCGAGUGGUAACAUGAGGAUCACCCAUGUGAUGAAAGGAACAUGAGGAGAAGGCUAGAAGAAAAA”, the “apparent Kd” value worked out at 21.7 nM under setting [3] and 8.11 nM under setting [4].

“UAAAAGCAAGGAUAUACAUGAGGAUCACCCAUGUGAGGCUAAGUCUGCCAUGGCUCAGGUAGAAGGUGCGUCGA”: the “apparent Kd” value worked out at 51.3 nM under setting [1] and 241 nM under setting [2].

With “UAUUUACAUGAGGAUCACCCAUGUCAGGAUAUGCGUCUAUCGUCGAAAGACGAUAGUUGCAGAAGGGACAAUAU”, the “apparent Kd” value under setting [1] is 62.8 nM and the “apparent Kd” value under setting [2] worked out at 123 nM.

Turning to “UAUGUUGUUGUGAGGAUAUACUUUGUUUGACCGUAGUAGAAGGCACAUGAGGAUCACCCAUGUAGAUUUUUGGU”, the “apparent Kd” value stood at 9.74 nM under setting [1] and 13.6 nM under setting [2].

With “AGUGUCGGCACAGGAUAUGAGAUGCCGGCAGACAUGAGGAUCACCCAUGUAAGCGACCCAGGCAGUCAGAAGGGUGAUCGACAA”, the “apparent Kd” value by setting is: under setting [3], 156 nM; under setting [4], 44.4 nM.

As to “GUCGUGUUAGGAUAUGGCAACGGCUACGAAAGUAGUUGUUGUUAGAAGGAACAUGAGGAUCACCCAUGUAUGAC”, the “apparent Kd” value is 38 nM under setting [1] and 101 nM under setting [2].

Consider “CUGAGGUCAGGAUAUGCAUGGCGGGACUUGCGUCGUGGCGUGCAGAAGGGACAUGAGGAUCACCCAUGUGGAGC”, for which the “apparent Kd” value is 86.7 nM under setting [1] and 249 nM under setting [2].

As for “AGUACUACAGGAUAUACGAGGGAGGUCCACGUGACCCUUUUACAUGAGGAUCACCCAUGUAGAAGGGUAGUACA”, the “apparent Kd” value by setting is: under setting [1], 23.3 nM; under setting [2], 26.8 nM.

In the case of “UUACCUUAUGAGAAGGCGAUCAUGAAACAUGAUCGAGGAUAUCAUGUAAACAUGAGGAUCACCCAUGUAUGGGUAUUAUGGUAA”, the “apparent Kd” value was 213 nM under setting [3] and 28.5 nM under setting [4].

Turning to “GUGUACAGAGGAUAUACACGAAUCUAGCGAAGCUAGGUUUGACAUGAGGAUCACCCAUGUAGAAGGCUGUACAC”, the “apparent Kd” value under setting [1] came to 16.1 nM and the “apparent Kd” value under setting [2] is 24.2 nM.

As for “GGGUAGUGAGGAUAUCGUUGUUAGGAGGAGUAGGUAGGAGGCGAGAAGGCACAUGAGGAUCACCCAUGUAUGAG”, the “apparent Kd” value runs as follows: under setting [1], 29.2 nM; under setting [2], 30.4 nM.

As for “UGGUACAUGGGAGGAUAUCAUGUUCUUACAUGAGGAUCACCCAUGUCGAUGGAGACAUCGGAGAUUGAGAAGGCCCAUGUACCU”, the “apparent Kd” value was 1070 nM under setting [3] and 54.2 nM under setting [4].

Regarding “AGAGAAUAGGUAGGAUAUCUUAAUAGAAAGAAUAGAGAAGGACCACAUGAGGAUCACCCAUGUGAUGUCUUGAGACUACAUGGU”, the “apparent Kd” value came to 16.4 nM under setting [1] and 19.4 nM under setting [2].

Broadly, the apparent Kd is the concentration giving half-maximal binding under the conditions of the assay.

The record behind these values is the EternaBench riboswitch data.
